# An excerpt weighted towards active compounds, which were near 0.77% of everything screened.
# bIAP act – intestinal alkaline phosphatase (bovine) activation; purified bovine IAP, CDP-star luminescence, 30 min; stronger effect = higher value; fold of DMSO-control signal, blank-subtracted; activation factor at 20 µM; 200,000 compounds, 0.17% hits; AID 1016;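 active means activation factor of 2 or more at 20 µM, a signal rise over negative controls twice the positive control's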
# hIAP activ – human IAP activation | P09923 | purified human IAP, CDP-Star luminescence, 30 min; stronger effect = higher value; 1 = vehicle-only enzyme, 0 = enzyme-free background | activation factor at 10 µM | 330,000 compounds, 0.16% hits;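 active means activation factor of the enzyme at least 2-fold when tested at 20 µM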
# Target sequence (P09923 whole entry, looked up): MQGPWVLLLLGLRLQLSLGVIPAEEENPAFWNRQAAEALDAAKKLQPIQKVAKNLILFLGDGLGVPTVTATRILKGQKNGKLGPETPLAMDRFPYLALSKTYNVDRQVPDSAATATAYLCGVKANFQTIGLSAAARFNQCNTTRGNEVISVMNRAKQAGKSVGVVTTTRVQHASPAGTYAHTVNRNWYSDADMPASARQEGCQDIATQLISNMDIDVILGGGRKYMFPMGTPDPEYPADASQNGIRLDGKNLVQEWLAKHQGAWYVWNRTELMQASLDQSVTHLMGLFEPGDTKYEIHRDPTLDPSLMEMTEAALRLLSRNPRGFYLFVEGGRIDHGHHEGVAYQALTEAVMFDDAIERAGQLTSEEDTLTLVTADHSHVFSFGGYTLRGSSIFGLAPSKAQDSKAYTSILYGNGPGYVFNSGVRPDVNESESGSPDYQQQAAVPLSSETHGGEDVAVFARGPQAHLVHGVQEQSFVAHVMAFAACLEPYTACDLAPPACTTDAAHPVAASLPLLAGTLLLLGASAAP
# bIAP inh – blocks bovine intestinal alkaline phosphatase activity. purified bovine IAP, CDP-star luminescence, 30 min. inhibition, % at 20 µM. 190,000 tested, under 10 active. AID 1019;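 active means over 50% inhibition of intestinal alkaline phosphatase at 20 µM in the single-dose screen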
#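 Incubation: 30 min reaction at room temperature / Material: purified bovine intestinal alkaline phosphatase (IAP) enzyme / Input: enzyme at 1/65,000,000 dilution / Dosing: 20 µM single dose / Signal: CDP-star luminescence signal / Reagent: CDP-star chemiluminescent phosphatase substrate, 30 µM final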
# mIAP inh – blocks mouse intestinal alkaline phosphatase; purified mouse IAP, CDP-Star luminescence, 30 min; inhibition, % at 10 µM; 330,000 compounds, 0.2% hits;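 active means inhibition of at least 40% at 10 µM in the primary screen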;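 further: plate controls were DMSO with enzyme for no effect and no enzyme wells for full effect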
# hIAP inh – human IAP inhibition. AID 2544. P09923. 330,000 compounds, 0.12% hits. inhibition, % at 10 µM. purified IAP, CDP-Star luminescence, 30 min;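 active means inhibition reaching a set limit with compound at 10 µM in the primary screen, cut at about 35% in these data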;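 further: plate controls were DMSO wells with enzyme for no effect and no-enzyme buffer wells for full effect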
# mIAP act – mouse IAP activation. muIAP, CDP-Star luminescence, 30 min; stronger effect = higher value; 1 = vehicle-only enzyme signal, 0 = enzyme-free wells. activation factor at 10 µM. 330,000 compounds, 0.24% hits. AID 2805;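 active means activation factor of at least 2 at 20 µM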
#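 System: Mouse IAP enzyme | Also added: CDP-Star substrate | Dosing: Compounds dispensed in DMSO | Schedule: 30 min enzyme-substrate-compound incubation at room temperature | Technique: Chemiluminescence readout | Control set: DMSO-only wells and no-enzyme negative control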
# hIAP act confirm – human IAP activation confirmation. shares compounds with hIAP activ. purified IAP, CDP-Star luminescence, 30 min; stronger effect = lower value. activation (%Activity, negative = activation), % at 8.3 µM. 880 compounds, 10% hits. AID 434926;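 active means at least twofold enzyme activation in any of six single-dose repeats, which the averaged readout prints as negative percent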
# * marks the source's active call; other numbers are inactive results; . = no result shown; ! = not confirmed by another sample.
SMILES,bIAP act,hIAP activ,bIAP inh,mIAP inh,hIAP inh,mIAP act,hIAP act confirm
CN(C)c1ccc(N=Nc2ccccc2Br)cc1,.,0.58,.,18.5,42.0*,0.815,-103.6*
O=C(Nc1nccs1)c1nc[nH]c1C(=O)N1CCc2ccccc2C1,.,2.09*,.,5.5,-109.1,0.945,-48.5
Cc1ccc(C)c(N(C)C(=O)CCS(=O)(=O)c2cccc3nonc23)c1,.,1.13,.,2.5,-13.1,0.975,.
O=C(COc1ccc(F)cc1Br)NCc1nnc2ccccn12,.,0.893,.,-0.6,10.7,1.01,.
Cc1cccc(N=Cc2cc3c(cc2[N+](=O)[O-])OCO3)c1,1,1.06,2.0,19.3,-6.1,0.807,.
CCCCN(C(=O)c1cc(=O)[nH]c2ccccc12)c1c(N)n(CCCC)c(=O)[nH]c1=O,.,1.19,.,5.1,-19.3,0.949,.
Cc1ccc(C(=O)CSc2nc(C)cc(=O)[nH]2)cc1,1.1,0.956,-7.6,-4.7,4.4,1.05,.
c1ccc(CN(CC2=NCCN2)c2ccccc2)cc1,337*!,0.984,-1.8,-4.9,19.2,1.13,-46.7
CCCCN1C(=O)/C(=C/C=C2\Oc3ccccc3N2CC)SC1=S,0.7,.,30.8,.,.,.,.
CCOC(=O)C1CCCN(C(=S)NC(=O)/C=C/c2ccc(F)cc2)C1 (centres undefined),.,0.614,.,-0.3,38.6*,1,1.7
O=C(CNS(=O)(=O)c1ccccc1)NNC(=O)C(Cl)Cl,1.3,2.23*,-33.7,25.4,-123.2,0.746,-6.0
Cc1ccc(-n2ncc3c(=O)n(CC(N)=O)cnc32)cc1C,.,1.01,.,-12.3,-0.6,1.12,.
COc1ccc(CNC(=O)c2cc(-c3cc(C)ccc3O)n[nH]2)cc1,.,2.38*,.,-69.7,-138.3,1.7,-33.6
Cc1ccc(OCCNS(=O)(=O)c2ccc(N3CCCC3=O)cc2)cc1,0.8,0.638,23.9,2.4,36.2*,0.976,-69.7
Cc1ccc(CN(C)c2ccc(S(=O)(=O)N3CCCC3)cn2)cc1,.,0.642,.,-1.3,35.8*,1.01,-34.0
CCOc1ccc(C(C)NC(=S)NC2CCCCC2)cc1 (centres undefined),0.8,1.23,16.4,-75.6,-22.9,1.76,.
CCN(C(=O)c1cccc(S(=O)(=O)N2CCCCC2)c1)C1CCS(=O)(=O)C1 (centres undefined),.,1.04,.,15.6,-4.3,0.844,.
COc1cccc(CN2CCC(n3nccc3NC(=O)CCCc3ccccc3)CC2)c1,.,3.28*,.,-66.1,-228.4,1.66,-17.4
CCOC(=O)/C(N=Nc1sc(C(=O)OCC)c(C)c1C(=O)OCC)=C(\C)O,0.8,0.835,19.4,11.9,16.5,0.881,.
C#CCOCCOCCOCCNc1nc(N2CCN(C(=O)CCCCCCCCCCNC(=O)[C@H](CCCCN)n3cc(C[C@@H](C)CC)nn3)CC2)nc(N2CCN(C(=O)CCCCCCCCCCNC(=O)[C@H](CCCN=C(N)N)n3cc(C[C@@H](C)CC)nn3)CC2)n1,.,1.35,.,-99.8,-35.2,2,.
O=C(NC(=S)NNC(=O)c1ccccc1O)c1cccnc1,1.1,2.05*,-8.3,16.6,-105.5,0.834,-0.9
Cc1cccc(NC(=O)c2cc(-c3cc(Cl)ccc3O)n[nH]2)c1,.,2.03*,.,-17.9,-103.3,1.18,-4.1
CN(C)c1cccc(C(=O)NN2C(=O)NC3(CCCCC3)C2=O)c1,.,0.884,.,-8.2,11.6,1.08,.
Cc1ccc(C(=O)NNC(=O)CCCCC(=O)NNC(=O)c2ccc(C)cc2)cc1,.,2.31*,.,-4.4,-131.0,1.04,-23.2
C/C=C/c1ccc(OCC(=O)OCc2csc(CC(=O)Nc3ccccc3C)n2)c(OC)c1,.,0.958,.,3.3,4.2,0.967,.
SMILES,bIAP act,hIAP activ,bIAP inh,mIAP inh,hIAP inh,mIAP act,hIAP act confirm
Cc1ccc(C(=O)N(NC2=NS(=O)(=O)c3ccccc32)S(=O)(=O)c2ccc(C)cc2)cc1,1,2.37*,1.7,-2.2,-137.4,1.02,-26.5
CCN(CC(=O)Nc1ccccc1C(F)(F)F)C(=O)c1ccc2c(c1)NC(=O)CS2,.,1.03,.,-1.4,-2.6,1.01,.
Cc1ccc(S(=O)(=O)Nc2cccc(/C=C/C(=O)O)c2)cc1,1,1.03,2.3,-4.5,-3.4,1.04,.
O=C1C2C3C=CC(C3)C2C(=O)N1c1n[nH]c(-c2ccccc2)n1 (centres undefined),0.5,0.947,46.8,0.0,5.3,1,.
COc1cccc(C2CCCCN(C)C2=O)c1 (centres undefined),.,1.13,.,-4.0,-13.4,1.04,.
C#CC(CC)(CC)NC(=O)Nc1ccccc1C(=O)OC,1.1,0.614,-5.7,11.8,38.6*,0.882,-4.3
Cc1ccccc1N1CCN(C(=O)c2ccccc2NC(=O)/C=C\C(=O)O)CC1,0.9,0.629,10.3,-1.2,37.1*,1.01,5.3
COc1cc(/C=C2\SC(=S)N(NC(=O)c3ccncc3)C2=O)ccc1O,.,0.648,.,36.7,35.2*,0.633,-2.7
Cc1cccc(OCC(=O)NNC(=O)CCCCC(=O)NNC(=O)COc2cccc(C)c2)c1,.,3.24*,.,13.6,-224.1,0.864,-32.8
COc1ccccc1CCNC(=O)C1CCN(c2nnc(C)c3c(C)n(-c4ccc(C)cc4)nc23)CC1,.,2.32*,.,-25.1,-132.1,1.25,30.8
CCNC(=O)Nc1ccccc1C(=O)OC,1,1.19,-2.4,-5.0,-18.9,1.05,.
Cc1nc2c3ccccc3nc(NNC(=O)CCC(=O)NCCC(C)C)n2n1,1.1,2.11*,-9.7,13.6,-111.3,0.864,-64.4*
COc1cccc(C2(c3cccc(OC)c3)CC2C(=O)Nc2cccc3ccccc23)c1 (centres undefined),0.6,1.16,39.6,-6.2,-16.2,1.06,.
COc1ccc(NC(=O)C(=O)c2cn(CC(=O)N3CCCC3)c3ccccc23)cc1,.,1.18,.,4.9,-17.8,0.951,.
O=C(CN1CCN(C(=O)c2c(F)cccc2F)CC1)Nc1ccccc1C(F)(F)F,.,0.942,.,6.8,5.8,0.932,.
COc1ccc(CCN2C(=O)c3ccncc3C2=O)cc1OC,1.1,2.39*,-5.0,-8.8,-139.2,1.09,67.1
N#Cc1ccc(OCC(=O)NNC(=S)NC(=O)C2CC2)cc1,.,2.21*,.,21.9,-120.6,0.781,-0.1
CNC(=O)CN(c1ccc(Oc2ccccc2)cc1)S(=O)(=O)c1ccc(C)cc1,.,0.905,.,-5.0,9.5,1.05,.
Clc1ccc(CNc2ccc(CNc3ncn[nH]3)cc2)c(Cl)c1,.,1.42,.,11.2,-42.4,0.888,.
CCc1ccc(S(=O)(=O)N/N=C\c2cn(CC(N)=O)c3ccccc23)cc1,.,1.03,.,2.1,-2.7,0.979,.
O=C(O)c1cccc(CSc2n[nH]c(-c3ccc(Cl)cc3Cl)n2)c1,0.8,0.598,22.6,-1.6,40.2*,1.02,-18.2

# Screens deposited in PubChem by Sanford-Burnham Center for Chemical Genomics.
